# DNA FID counter – counter-screen for HCV NS3 helicase inhibitors: DNA intercalator displacement; DNA fluorescent intercalator displacement, fluorescence; inhibition, % at 7.9 µM; actives 0.17% (n = 290,000); in the data active = inhibition above about 37%;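 note: 0% = vehicle and 100% = reference compound; higher means more ethidium bromide displaced from hairpin DNA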
# Rad51 HR inh – blocks human Rad51 in homologous recombination; Q06609; hRad51 DNA strand exchange, fluorescence dequenching; inhibition, % at 10 µM; actives 0.085% (n = 200,000);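 active = inhibition above 40% at the single screening dose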;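 note: 0% = DMSO control wells and 100% = blanks with heterologous ssDNA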
#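 Test system – preformed human Rad51 ssDNA filaments · Reagent – Donor/quencher-labelled 47-bp dsDNA substrate · Incubation – 37 °C 15-min filament assembly, 30-min compound preincubation, 15-min exchange · Signal – FRET fluorescence dequenching, excitation 485 nm, emission 520 nm · Read-out – percent inhibition from fluorescence, normalised to plate control and blank means · Benchmarks – plate control and blank wells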
# RBBP9 inh – blocks human serine hydrolase RBBP9; actives 0.2% (n = 220,000); O75884; recombinant RBBP9, FP-Rh probe fluorescence polarization; inhibition, % at 7.94 µM; AID 1515;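 active = inhibition above the campaign mean of all tested compounds plus 3 SD, cut at about 14% in these data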;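 note: plate controls were DMSO wells with RBBP9 for no effect and wells lacking RBBP9 protein for full effect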
#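 system = RBBP9 protein | input = RBBP9 at 2.5 µM in dispensed solution, before mixing | measured by = fluorescence polarization (mP), excitation 525 nm, emission 598 nm | incubation = enzyme-compound preincubation 30 min, then probe labeling 45 min, 25 °C | buffer or medium = Tris-NaCl-Pluronic buffer, pH 8.0 | compound = single dose 7.94 µM | also added = FP-Rh probe, 375 nM dispensing solution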
# Wee1 degr inh – human Wee1 degradation inhibition, primary screen. AID 1321. actives 1.2% (n = 220,000). reporter increase, % at 5 µM. HeLa Luc-Wee1K328M stability, luciferase luminescence; 100% = proteasome inhibitor MG132 effect;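 active = activation above the mean of all tested compounds plus 3 SD, set per screening run, cut at about 8.8% in these data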;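 note: cells exposed to compound for 20 h before luminescence read; 0% = DMSO alone and 100% = MG132 at 30 µM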
# Target sequence (P30291 whole entry K328M): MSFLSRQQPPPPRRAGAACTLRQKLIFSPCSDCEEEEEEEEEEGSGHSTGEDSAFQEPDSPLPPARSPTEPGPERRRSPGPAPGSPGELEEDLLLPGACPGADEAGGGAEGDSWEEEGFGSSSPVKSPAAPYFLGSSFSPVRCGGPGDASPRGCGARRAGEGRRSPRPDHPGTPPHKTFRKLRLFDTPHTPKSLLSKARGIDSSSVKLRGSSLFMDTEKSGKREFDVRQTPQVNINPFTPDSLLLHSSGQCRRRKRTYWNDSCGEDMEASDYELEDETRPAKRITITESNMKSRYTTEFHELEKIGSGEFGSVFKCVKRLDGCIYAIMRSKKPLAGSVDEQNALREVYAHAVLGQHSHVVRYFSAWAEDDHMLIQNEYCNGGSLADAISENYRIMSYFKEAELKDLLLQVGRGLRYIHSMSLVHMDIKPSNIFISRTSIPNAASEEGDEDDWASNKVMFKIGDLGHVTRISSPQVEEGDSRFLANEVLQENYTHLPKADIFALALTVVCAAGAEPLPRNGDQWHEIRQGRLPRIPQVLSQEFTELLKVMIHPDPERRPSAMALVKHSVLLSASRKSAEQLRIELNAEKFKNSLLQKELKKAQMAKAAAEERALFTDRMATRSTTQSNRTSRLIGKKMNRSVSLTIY
# Starred values were filed as active, the others as inactive; nt = not tested or not shown. A selection: hits, their analogues and other compounds. The true share with any hit is near 1.2%.
SMILES,DNA FID counter,Rad51 HR inh,RBBP9 inh,Wee1 degr inh
CC1CCN(c2nc3ccccc3nc2C(C#N)C(=O)OC2CCCCC2)CC1 (configuration not stated),2,1,1,12*
COCCNC(=O)C1(S(=O)(=O)c2ccccc2)CC=CC1,-1,nt,nt,nt
O=C1/C(=C/N(C(=O)c2ccco2)c2ccc(Br)cc2)Sc2ccccc21,0,-55,-8,0
NC1=NC(c2ccccc2)N=C(Nc2ccccc2)N1 (configuration not stated),-2,-3,-5,7
O=C1COc2ccc(C(=O)COC(=O)Cc3ccsc3)cc2N1,-4,11,-14,10*
CCOC(=O)Cn1c(=O)c2c(nc3n2CC(C)CN3Cc2ccccc2)n(C)c1=O (configuration not stated),-51,nt,nt,nt
CC(C)Nc1ccc(Nc2ccnc3cc4ccccc4cc23)cc1,73*,46*,-5,2
O=C(Nc1ncc(Cc2ccccc2)s1)c1cccs1,0,-8,-15,9.0*
CCCCNC(=O)c1ccc(S(=O)(=O)c2ccc(Cl)cc2)c(NC(C)=O)c1,-13,7,-3,1
O=C1/C(=C/N(C(=O)c2ccco2)c2ccc(Cl)cc2)Sc2ccccc21,3,-73,-9,9.4*
CCOc1cc(CNC(C)(C)C)ccc1OCC(=O)Nc1cccc(C(F)(F)F)c1,38*,-5,-8,3
CCOCCCNC(=O)c1c(N)n(-c2ccc3c(c2)OCO3)c2nc3ccccc3nc12,-12,nt,2,9.4*
O=Cc1c(OCc2ccccc2)ccc2ccccc12,5,20,-6,11*
CC[n+]1ccc(/C=C/c2ccc(N(C)C)cc2)c2ccccc21,57*,22,-30,1
Cc1ccc2nc(-c3ccc(NC(=O)CN4CCN(C(=O)c5ccco5)CC4)cc3)sc2c1,-26,-1,-11,11*
Oc1ccc(F)cc1-c1cc(-c2ccc3c(c2)OCCO3)n[nH]1,0,-3,-7,9.5*
Cc1nnc(SCC(=O)Nc2nc3c(s2)CC(C)CC3)s1 (configuration not stated),-12,-3,-8,8.9*
O=C(Nc1ccncc1)C1COc2ccccc2O1 (configuration not stated),5,-2,-16,1
COc1ccc(-n2c(Cc3cccn3C)nnc2SCC(=O)N2CCOCC2)cc1,-26,7,-3,13*
CCC(CC)C(=O)Nc1cccc(C(=O)c2ccccc2)c1,-8,3,-4,9.4*
O=C(COC(=O)Cc1ccc(Cl)cc1Cl)Nc1ccccc1OC(F)F,-19,14,-6,8
CC(=O)NC(NC(=S)Nc1cccc(Br)c1)C(Cl)(Cl)Cl (configuration not stated),-9,11,-15,1
Cc1nn(-c2nc3ccccc3[nH]2)c(N)c1-c1ccc(Cl)cc1,-7,-4,-9,11*
N/C(=N\OC(=O)Cc1ccc(Cl)cc1)c1cccnc1,-6,0,-2,-2
COc1ccc(-c2cc3c(=O)n(CC(=O)NCCCN4CCC(N5CCCCC5)CC4)nc(C)n3n2)cc1,42*,nt,nt,nt
SMILES,DNA FID counter,Rad51 HR inh,RBBP9 inh,Wee1 degr inh
CCOc1ccccc1N1CC(O)=C(c2nc3ccccc3s2)C1=N,-16,6,-3,10*
CCc1nccn1S(=O)(=O)c1ccccc1[N+](=O)[O-],-1,nt,nt,nt
C#CCOCCOCCOCCNc1nc(N2CCN(C(=O)[C@H](CCC(=O)O)n3cc(C(N)Cc4ccc(O)cc4)nn3)CC2)nc(N2CCN(C(=O)[C@H](Cc3ccc(O)cc3)n3cc(C(N)[C@H](C)CC)nn3)CC2)n1 (some centres not stated),nt,-3,nt,nt
N/C(=N\OC(=O)c1ccco1)c1ccccn1,13,-6,6,10*
COc1ccc(OC)c(N2CC(O)=C(c3nc4ccccc4s3)C2=N)c1,-14,-1,-8,0
O=c1c2c([N+](=O)[O-])cc([N+](=O)[O-])cc2sn1-c1ccc(Br)cc1,4,4,17*,-3
COC(=O)c1cc(=O)c2c(C)nc(C(Cl)(Cl)Cl)nc2[nH]1,4,4,1,10*
CN(C)CCC(c1ccccc1)c1ccccn1 (configuration not stated),-9,-3,-3,16*
CC(C)c1nnc(NC(=O)CCC(=O)NC2CCCCCC2)s1,-6,nt,nt,nt
O=C(NCCC(c1ccccc1)c1ccccc1)c1cnc2sccn2c1=O,-12,-6,0,11*
O=C(/C=C/c1ccc(Cl)c([N+](=O)[O-])c1)Nc1ccc(NC(=O)c2ccco2)cc1,2,-6,-3,0
CN1CCC(NCCC(c2ccc(F)cc2)c2ccc(Cl)cc2)CC1 (configuration not stated),42*,nt,nt,nt
CCC1(C)Nc2ccccc2C(=O)N1O (configuration not stated),2,41*,0,-1
O=C(N/N=C/c1cccc2nccnc12)c1ccncc1,2,-1,-7,9.8*
Cc1ccc(NC(=O)N2C(=O)C3(OCCO3)c3ccccc32)cc1,2,9,-3,21*
C#CCOCCOCCOCCNc1nc(N2CCN(C(=O)[C@H]([C@@H](C)CC)n3cc([C@@H](N)CO)nn3)CC2)nc(N2CCN(C(=O)[C@H](Cc3ccc(O)cc3)n3cc([C@@H](N)CC(C)C)nn3)CC2)n1,41*,-8,-5,-2
CN(CCc1ccccc1)Cc1nc(-c2cnccn2)no1,-5,-5,-10,0
CC[C@@](C)(NS(=O)(=O)OCC(Cl)(Cl)Cl)c1ccccc1,-12,nt,nt,nt
N#CC(C(=O)OC1CCCCC1)c1nc2ccccc2nc1N1CCCCC1 (configuration not stated),7,0,1,-1
CCOC(=O)CN(C#N)c1nc(N(C)C)nc(N(C)C)n1,-11,10,1,6
COc1ccccc1CNC(=S)Nc1ccc(F)cc1,-9,nt,nt,nt
OC(COc1ccccc1)Cn1c2ccccc2c2ccccc21 (configuration not stated),-5,nt,-9,0
CCCOc1ccc(C(C)=O)cc1CSCCC#N,-14,-9,7,0
O=C(c1ccc(Cl)cc1)c1oc2ccccc2c1CS(=O)(=O)c1ccccc1,2,1,-6,-1
COC(=O)c1cn(C(=O)c2ccc(OC)cc2)c2ccccc12,-14,nt,nt,nt
SMILES,DNA FID counter,Rad51 HR inh,RBBP9 inh,Wee1 degr inh
O=C(N/N=C/c1ccco1)c1ccncc1,2,-1,4,15*
CC1CCCN(c2ccc([N+](=O)[O-])cc2C(=O)c2ccccc2)C1 (configuration not stated),3,nt,-7,4
CC(C)CNC(=O)c1cccc(NC(=O)CCc2ccccc2)c1,-15,nt,-7,10*
CCCCN(CC)CCNC(=O)CCC(=O)Nc1ccc2nc(N3CCN(C)CC3)cc(C)c2c1,41*,11,6,4
COC(=O)/C(=C/Nc1ccccc1)[N+](=O)[O-],-2,-3,-3,1
CCSc1ccc(-c2ccc(C)cc2)nn1,-3,11,-4,8
C1CCN(c2nc3nonc3nc2N2CCCCC2)CC1,-2,nt,-9,10*
